These results are taken from ChEMBL document CHEMBL1649070, “Virtual screening identification of nonfolate compounds, including a CNS drug, as antiparasitic agents inhibiting pteridine reductase” (J Med Chem, 2011).

For data set [1], the target named is T1, Pteridine reductase 1 (Leishmania major) (UniProt Q01782).
T1 sequence (whole entry): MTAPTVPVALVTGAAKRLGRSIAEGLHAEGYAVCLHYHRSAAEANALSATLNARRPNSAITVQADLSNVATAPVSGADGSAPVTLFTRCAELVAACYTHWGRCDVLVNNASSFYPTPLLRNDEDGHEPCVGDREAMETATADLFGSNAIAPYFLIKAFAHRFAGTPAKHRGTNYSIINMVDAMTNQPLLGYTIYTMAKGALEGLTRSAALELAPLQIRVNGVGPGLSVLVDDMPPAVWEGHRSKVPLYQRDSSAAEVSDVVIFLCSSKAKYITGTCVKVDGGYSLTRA
The conditions noted are these: at 500 µM.

Data set [2] is described as follows: Solubility of the compound at pH 7.4. The class given is physicochemical. The conditions noted are these: buffer.
A short description of data set [3]: Lipophilicity, log D of the compound in octanol buffer at pH 7.4. The format is physicochemical.
Data set [4] concerns the target T1, Pteridine reductase 1 (Leishmania major). Put plainly: Inhibition of Leishmania major PTR1 at 5 uM. In outline:
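Compounds dissolved in DMSO and screened at a single 5 μM concentration; DMSO kept below 1%. Measurements run in triplicate.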

Data set [5] can be described thus: Cytotoxicity against human MRC5 cells after 72 hrs by Alamar blue assay. The class given is cell-based. As to conditions: read-out: ED50. (In general: The colour change of resazurin is a common sign of viable cells or microbes.)
Data set [6] deals with Leishmania mexicana. Kind of data set: Antileishmanial activity against Leishmania mexicana MHOM/BZ/84/BEL46 assessed as growth at 50 ug/ml by Alamar blue assay. The format is functional. In outline:
(§1)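 Promastigotes grown in SDM-79, pH 7.3, with 15% heat-inactivated FCS at 28 C in 5% CO2, then seeded at 1 × 10^6 parasites/mL. Each compound tested alone at 50 μg/mL in duplicate as a control for the combination experiments; DMSO below 1% final. After 72 h at 28 C, Alamar Blue added for 4 h; fluorescence read at ex 530 / em 590 nm. Growth expressed as percentage of untreated cultures.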

Data set [7] has as its system Leishmania major. Put plainly: Antileishmanial activity against Leishmania major MHOM/SU/73/5-ASKH assessed as growth at 50 ug/ml by Alamar blue assay. The format is functional. In outline:
as §1

Data set [8] has as its target Bifunctional dihydrofolate reductase-thymidylate synthase (Leishmania major) (UniProt P07382). Put plainly: Inhibition of Leishmania major DHFR at 50 uM. In outline: (§2)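 NADPH oxidation followed at 340 nm. Compounds in DMSO, screened at a single concentration between 25 μM and 1 mM. Measurements run in triplicate.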
Data set [9] addresses T2, Dihydrofolate reductase (Homo sapiens) (UniProt P00374).
T2 sequence (whole entry): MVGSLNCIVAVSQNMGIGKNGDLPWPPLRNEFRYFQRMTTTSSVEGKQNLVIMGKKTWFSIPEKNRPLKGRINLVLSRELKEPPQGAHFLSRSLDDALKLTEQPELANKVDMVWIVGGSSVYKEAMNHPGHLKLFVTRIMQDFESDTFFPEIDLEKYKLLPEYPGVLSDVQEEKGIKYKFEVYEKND
Kind of data set: Inhibition of human DHFR at 50 uM. In outline:
as §2

In brackets after ≈: the same amount, converted by molar mass. Activity calls are given as the source filed them. No cut-off for these calls is given here.

Chain of Bifunctional dihydrofolate reductase-thymidylate synthase (Leishmania major) (P07382 whole entry, looked up): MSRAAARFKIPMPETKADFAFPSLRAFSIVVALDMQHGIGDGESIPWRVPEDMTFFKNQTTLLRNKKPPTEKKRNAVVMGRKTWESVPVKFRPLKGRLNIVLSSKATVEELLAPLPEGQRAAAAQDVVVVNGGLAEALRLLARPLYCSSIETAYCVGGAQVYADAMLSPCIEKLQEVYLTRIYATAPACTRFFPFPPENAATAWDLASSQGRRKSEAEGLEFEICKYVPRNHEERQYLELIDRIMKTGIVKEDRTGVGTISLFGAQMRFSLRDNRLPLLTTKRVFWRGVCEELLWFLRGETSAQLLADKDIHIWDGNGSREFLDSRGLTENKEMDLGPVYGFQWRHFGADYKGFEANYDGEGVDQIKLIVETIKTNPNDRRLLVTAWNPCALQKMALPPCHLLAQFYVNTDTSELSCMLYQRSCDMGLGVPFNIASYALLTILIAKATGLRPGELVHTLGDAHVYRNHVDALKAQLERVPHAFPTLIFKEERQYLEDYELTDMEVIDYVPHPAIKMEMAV

As to `COc1ccc(C(C)=O)cc1CCl`, the inhibition result in data set [1] was “inactive”. Take `Cc1ccc(C=O)cc1F`: the inhibition entry in [1] is “inactive”. One may read the solubility as the dissolved amount per volume that the medium holds. The logD is the decadic logarithm of the distribution of all forms, ionised or not, between an organic phase and buffer at a given pH. Read a high logD as higher lipophilicity. Take `Cc1cc(C)cc(-c2nnc(N)s2)c1`: the solubility in data set [2] came out at 400 µM (≈ 82.1 µg/mL). Also, the logD in data set [3] came out at 2.95. Further, in data set [4], the inhibition entry is “inactive”. Take `CC(=O)c1cccc(O)c1`: the inhibition result in data set [1] is “inactive”.

As to `Cn1cc(C(=O)O)c2ccccc21`, the inhibition result in data set [1] is “inactive”. Same read-out and setting: the result for `c1ccc2cnncc2c1` reads “inactive”.

As for `Nc1nnc(-c2ccc3nn[nH]c3c2)s1`, in data set [5], the CC50 at 72 h was 51.5 µg/mL (≈ 236 µM). Moreover, in data set [2], the solubility worked out at 2500 µM (≈ 546 µg/mL). Moreover, the logD in data set [3] came out at 0.38. Regarding `Nc1ccc(F)c(N)c1`, the inhibition entry in data set [1] is “inactive”. For `COc1ccc2c(c1)c(C=O)cn2C`, the inhibition result in data set [1] was “inactive”.

For `Nc1nnc(-c2ccccc2)s1`, the solubility in data set [2] amounted to 2000 µM (≈ 354 µg/mL). The same compound gave a logD in [3] of 2.03. In [4], the inhibition entry is “inactive”. As for `O=C(CO)c1ccc(Cl)cc1`, the inhibition result in data set [1] was “inactive”.

With `Cc1ccc(C(=O)Nc2nnc(-c3ccc(C)c(C)c3)s2)cc1C`, in [4], the inhibition entry was “inactive”. As for `Cc1cccc2cc[nH]c12`, the inhibition entry in data set [1] is “inactive”. Take `O=C(O)CCNC(=O)c1ccc([N+](=O)[O-])cc1`: in data set [1], the inhibition result was “inactive”.

Take `Nc1cccc2c1C(=O)c1ccccc1-2`: in [1], the inhibition entry is “inactive”.

On to `CCn1nc(C)cc1N`, for which, in data set [1], the inhibition entry is “inactive”. Regarding `Cc1cccc(-c2nnn[nH]2)c1`, the inhibition result in data set [1] is “inactive”. `CC(=O)c1ccc(C#N)s1`: the inhibition result in data set [1] was “inactive”. The same measure, in the same setting: the result for `C=CCc1cc(OC)c(O)cc1C=O` reads “inactive”; that for `O=C1Cc2ccc(F)cc2N1`, “inactive”.

`CCc1nc(N)nc(N)c1-c1ccc(Cl)cc1` [PYRIMETHAMINE]: the growth, % of control at 50 µg/mL was found to be 102% in data set [6] and 68% in data set [7]. In data set [5], the CC50 at 72 h was 16.2 µg/mL (≈ 65.3 µM). The compound `NCCc1ccc(-c2nnc(N)s2)cc1` yielded a solubility in data set [2] of 210000 µM (≈ 46300 µg/mL). In data set [3], this compound registered a logD of -0.69. Moreover, the inhibition result in data set [4] was “inactive”. In turn, `Nc1nnc([C@@H](O)c2ccccc2)s1` showed a solubility in [2] of 3700 µM (≈ 767 µg/mL). The same compound returned a logD in [3] of 1. In [4], the inhibition result was “inactive”. In the case of `Nc1nnc(CCCl)s1`, the solubility in [2] turned out to be 42000 µM (≈ 6870 µg/mL). The same compound displayed a logD in [3] of 0.44.

In data set [2], `Nc1nnc(-c2ccncc2)s1` had a solubility of 13000 µM (≈ 2320 µg/mL). The log distribution coefficient (logD) in data set [3] was found to be 0.77. Moreover, the inhibition result in [4] was “inactive”.

On to `Nc1nnc(-c2cccc(NS(=O)(=O)c3ccc([N+](=O)[O-])cc3)c2)s1`, for which the concentration in solution in data set [2] (solubility) was 19 µM (≈ 7.17 µg/mL). The compound further displayed a logD in [3] of 2.43. For the same compound, the inhibition entry in [4] is “inactive”. Regarding `O=C(CN1C(=O)c2ccccc2C1=O)Nc1nnc(CN2C(=O)c3ccccc3C2=O)s1`, the inhibition entry in data set [8], in data set [9] and in [4] was “inactive” each time. For the compound `O=C(Nc1nnc(-c2ccncc2)s1)c1ccncc1`, the inhibition result in data set [4] is “inactive”. In the case of `Nc1ccc(Cl)cc1C=O`, in data set [1], the inhibition entry is “inactive”. Take `O=C(c1ccc(O)cc1)c1ccc(F)cc1`: the inhibition entry in data set [8] and in data set [9] was “inactive” each time. Take `Nc1nnc(CC2NC(=O)NC2=O)s1` (stereo not drawn): the solubility in [2] was found to be 87000 µM (≈ 18600 µg/mL). The log distribution coefficient (logD) in [3] is -1.74. Besides, the inhibition result in data set [4] is “inactive”. As for `Nc1nnc(CCC(=O)c2ccc(Cl)cc2)s1`, the inhibition entry in data set [8], in data set [9] and in data set [4] was “inactive” each time. Besides, in [2], the solubility was determined as 210 µM (≈ 56.2 µg/mL). In data set [3], this compound came in with a logD of 2.2.

For the compound `Nc1cc(-c2ccccc2)n[nH]1`, the inhibition result in data set [1] is “inactive”. With `C/C(=N\N)c1ccc(C)cc1`, the inhibition entry in [1] is “inactive”. On to `Nc1nnc(-c2ccco2)s1`, for which the solubility in data set [2] was found to be 13000 µM (≈ 2170 µg/mL). Also, the logD in data set [3] is 0.82. Further, in data set [4], the inhibition entry is “inactive”.

In data set [2], `CCC(C)c1nnc(N)s1` (stereo not drawn) returned a solubility of 22000 µM (≈ 3460 µg/mL). This compound also gave a logD in data set [3] of 1.25. Besides, the inhibition entry in data set [4] was “inactive”. Regarding `Cc1nnsc1SC(C)C`, in [1], the inhibition entry was “inactive”.

As for `CN(C)c1ccc(C=O)cc1C#N`, the inhibition result in data set [1] was “inactive”. Same read-out and setting: the result for `Nc1ccc(F)c(F)c1N` reads “inactive”. `Nc1nnc(CCCC(=O)c2ccccc2)s1` showed a solubility in [2] of 780 µM (≈ 193 µg/mL). The same compound yielded a logD in data set [3] of 1.76. The inhibition entry in [4] is “inactive”.

For the compound `COc1ccc(N2CCCC2=O)cc1`, the inhibition entry in [1] was “inactive”. On to `Fc1cccc(-n2ccnc2)c1`, for which, in data set [1], the inhibition entry was “inactive”. Regarding `Nc1nnc(CN2C(=O)c3ccccc3C2=O)s1`, the concentration in solution in data set [2] (solubility) was 1300 µM (≈ 338 µg/mL). The compound further yielded a logD in data set [3] of 0.22. Also, the inhibition result in data set [4] is “inactive”. As for `Clc1cccc(-n2ccnc2)c1`, the inhibition entry in data set [1] is “inactive”. As to `O=Cc1ccc(O)cc1F`, in data set [1], the inhibition result was “inactive”. `CN(C)C1=C2C=CC=C2C(=O)C1`: in data set [1], the inhibition entry was “inactive”.

For the compound `Nc1cc(F)ccc1O`, the inhibition result in data set [1] is “inactive”. On to `Nc1ccnc2ccccc12`, for which, in [1], the inhibition result is “inactive”.

The compound `Nc1nnc(-c2cccc(NS(=O)(=O)c3cccc([N+](=O)[O-])c3)c2)s1` gave a solubility in data set [2] of 24 µM (≈ 9.06 µg/mL). Also, the logD in data set [3] is 2.36. The inhibition entry in data set [4] is “inactive”. Turning to `Cc1ccc(C(=N)N)cc1`, in data set [1], the inhibition result is “inactive”.

On to `NNc1cccc(F)n1`, for which the inhibition result in data set [1] was “inactive”. In the case of `N#C/C=C(/N)N1CCCC1`, in data set [1], the inhibition result was “inactive”. For the compound `Nc1nnc(CCc2ccccc2)s1`, the solubility in [2] stood at 1300 µM (≈ 267 µg/mL). This compound also had a logD in [3] of 2.03. In addition, the inhibition entry in [4] was “inactive”. On to `Cc1ccc(-c2nnc(N)s2)cc1C`, for which the solubility in data set [2] came out at 420 µM (≈ 86.2 µg/mL). In data set [3], this compound came in with a logD of 2.95. Besides, the inhibition result in [4] is “inactive”. Regarding `O=c1[nH]c2c(Cl)cccc2s1`, the inhibition entry in [1] is “inactive”. As to `NCCc1ccc(N)cc1`, the inhibition entry in data set [1] is “inactive”. As to `CCOc1ccc(-c2nnc(N)s2)cc1`, in data set [2], the concentration in solution (solubility) came to 440 µM (≈ 97.4 µg/mL). This compound had a logD in data set [3] of 2.73. Moreover, the inhibition entry in [4] is “inactive”. With `Cc1cc(=O)n(C)c2ccccc12`, in data set [1], the inhibition result is “inactive”. In the case of `C#CCn1cc(C(=O)O)c(=O)c2cc(F)c(Cl)cc21`, in data set [1], the inhibition entry was “inactive”. The compound `Cc1nnc(N)s1` registered a solubility in [2] of 210000 µM (≈ 24200 µg/mL). The pH-dependent lipophilicity (logD) in data set [3] was -0.16. Further, in data set [4], the inhibition entry is “inactive”.

Turning to `Nc1nc(-c2ccc(Cl)cc2)cs1`, in data set [1], the inhibition entry was “inactive”. For the compound `NC(=O)C1=C2CCCc3cccc(c32)C1=O`, in data set [1], the inhibition entry was “inactive”. Take `Nc1cc(O)c2ccccc2n1`: in data set [1], the inhibition result was “inactive”. For `N#Cc1ccc(-c2nnc(N)s2)cc1`, in data set [2], the concentration in solution (solubility) was 390 µM (≈ 78.9 µg/mL). This compound came in with a logD in [3] of 1.68. Moreover, the inhibition result in [4] is “inactive”.

For the compound `CN1CCOc2cc(C=O)ccc21`, the inhibition result in data set [1] is “inactive”. With `O=C(O)c1ccc2cc[nH]c2c1`, the inhibition entry in data set [1] is “inactive”. Turning to `O=C1CCCN1c1ccccc1`, the inhibition result in [1] is “inactive”. On to `CC(=O)n1cc(C=O)c2ccccc21`, for which the inhibition result in [1] was “inactive”. As for `OCc1ccc2[nH]ccc2c1`, the inhibition result in [1] is “inactive”. On to `CCOc1ccc(CO)cc1`, for which the inhibition entry in data set [1] is “inactive”. Consider `O=Cc1ccc2c(c1)CCO2`, for which the inhibition result in [1] was “inactive”.

In [2], `Nc1nnc(-c2cccc([N+](=O)[O-])c2)s1` came in with a solubility of 530 µM (≈ 118 µg/mL). In data set [3], the logD worked out at 1.94. Moreover, in [4], the inhibition entry was “inactive”. For the compound `Nc1nnc(CCOc2ccc(Cl)cc2)s1`, the solubility in data set [2] came out at 240 µM (≈ 61.4 µg/mL). Moreover, in data set [3], the logD amounted to 2.44. Also, the inhibition entry in data set [4] is “inactive”.
